Measured values as given in ChEMBL document CHEMBL1124189, “2-(2-Aryl-2-oxoethylidene)-1,2,3,4-tetrahydropyridines. Novel isomers of 1,4-dihydropyridine calcium channel blockers” (J Med Chem, 1988).

Experiments:
Rattus norvegicus [1] = experiment: Concentration required to produce 25% increase in intraventricular pressure(LV dp/dt); format: functional, Cardiac ventricle
Method in brief: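 Isolated perfused male rat heart (400–600 g; pentobarbital 50 mg/kg ip, heparin 2000 units ip), Krebs-Henseleit bicarbonate buffer at constant 70 mmHg, 37 °C, spontaneous beating; LV dP/dt expressed as percent change from control; concentration giving a 25% increase (or decrease) in LV dP/dt determined graphically, minimum two hearts.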

[2] = biological target: Voltage-gated L-type calcium channel (Rattus norvegicus, UniProt P22002+Q02485+P27732); experiment: Inhibition of [3H]nitrendipine binding to calcium channels in the rat brain.; format: tissue-based
Rattus norvegicus [3] = species on record: Rattus norvegicus; experiment: Concentration required to produce 25% increase in coronary flow; format: functional
Method in brief: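 Langendorff isolated hearts from male rats (400–600 g), pentobarbital 50 mg/kg ip anesthesia, heparin 2000 units ip; retrograde aortic perfusion with modified Krebs-Henseleit bicarbonate buffer, about 15 mL/min for 2–3 min, then constant 70 mmHg pressure, 37 °C; spontaneously beating. Coronary flow taken as percent change from control; EC25 (25% increase) read graphically from at least two hearts.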

Oryctolagus cuniculus = species on record: Oryctolagus cuniculus; experiment: The compound was tested for inhibition of potassium depolarized Rabbit aorta; format: functional

Structure (SMILES)	EC25 (Rattus norvegicus [1])	IC50 [2]	EC25 (Rattus norvegicus [3])	IC50 (Oryctolagus cuniculus)
CCOC(=O)[C@@H]1C(C2=C(O)c3ccccc3CC2)=NC(C)=C(C#N)[C@H]1c1ccccc1C(F)(F)F	>1000 nM	> 1000 nM	1000 nM	
CCOC(=O)[C@@H]1/C(=C/C(=O)c2ccccc2)N=C(C)/C(=C(/O)OCC)[C@H]1c1ccccc1[N+](=O)[O-]	2200 nM	31.1 nM	100 nM	17000 nM
CCOC(=O)C1=C(C)N=C(C2=C(O)c3ccccc3CC2)[C@@H](C(=O)OCC)[C@@H]1c1ccccc1C(F)(F)F		> 1000 nM		
CCOC(=O)CC1=NC(C)=C(C#N)C(c2ccccc2C(F)(F)F)/C1=C(\O)OCC (configuration not stated)		149.6 nM		
CCOC(=O)C1=C(C)N=C(/C=C(\O)c2ccccc2)[C@@H](C(=O)OCC)[C@@H]1c1ccccc1	500 nM	912.8 nM	200 nM	
CCOC(=O)[C@@H]1/C(=C/C(=O)c2ccc(Cl)cc2)N=C(C)/C(=C(/O)OCC)[C@H]1c1ccccc1C(F)(F)F	<100 nM	162.5 nM	<100 nM	
CCOC(=O)C1=C(C)N=C(/C=C(\O)OCC)C(C(=O)OCC)C1c1ccccc1C(F)(F)F (configuration not stated)	>300 nM	346.9 nM	<100 nM	
CCOC(=O)[C@@H]1/C(=C/C(=O)c2ccccc2Cl)N=C(C)/C(=C(/O)OCC)[C@H]1c1ccccc1C(F)(F)F		> 1000 nM		
CCOC(=O)[C@@H]1/C(=C/C(=O)c2ccc(C)cc2)N=C(C)/C(=C(/O)OCC)[C@H]1c1ccccc1C(F)(F)F	>300 nM	413.7 nM	130 nM	
CCOC(=O)[C@@H]1C(/C=C(\O)c2ccccc2)=NC(C)=C([N+](=O)[O-])[C@H]1c1ccccc1C(F)(F)F	>300 nM	335.8 nM	100 nM	
CCOC(=O)[C@@H]1C(/C=C(\O)c2ccccc2)=NC2=C(C(=O)CCC2)[C@H]1c1ccccc1C(F)(F)F	1500 nM	> 1000 nM	1400 nM	
CCOC(=O)[C@@H]1/C(=C/C(=O)c2ccccc2)N=C(C)/C(=C(/O)OCC)[C@H]1c1ccccc1C(F)(F)F	>3000 nM	296.9 nM	<100 nM	
CCOC(=O)[C@@H]1/C(=C/C(=O)c2ccccc2)N=C(C)/C(=C(/O)OCC)[C@H]1c1cccc(Cl)c1Cl	>300 nM	27.7 nM	200 nM	
CCO/C(O)=C1C(C)=N/C(=C\C(=O)c2ccccc2)[C@@H](C(=O)c2ccccc2)[C@@H]\1c1ccccc1C(F)(F)F	1200 nM	591.4 nM	380 nM	
CCOC(=O)[C@@H]1/C(=C/C(=O)c2ccncc2)N=C(C)/C(=C(/O)OCC)[C@H]1c1ccccc1C(F)(F)F	>300 nM	25.5 nM	30 nM	3100 nM
CCOC(=O)[C@@H]1/C(=C/C(=O)c2ccc(N(C)C)cc2)N=C(C)/C(=C(/O)OCC)[C@H]1c1ccccc1C(F)(F)F	>300 nM	31.7 nM	200 nM	2700 nM
CCOC(=O)CC1=C(C(=O)OCC)C(c2ccccc2C(F)(F)F)/C(=C(\O)OCC)C(C)=N1 (configuration not stated)		20 nM		
CC1=C([N+](=O)[O-])[C@@H](c2ccccc2C(F)(F)F)[C@H](C(=O)c2ccccc2)C(/C=C(\O)c2ccccc2)=N1		> 1000 nM		
CCOC(=O)[C@@H]1/C(=C/C(=O)c2ccc(F)cc2)N=C(C)/C(=C(/O)OCC)[C@H]1c1ccccc1C(F)(F)F	>300 nM	116.7 nM	300 nM	150000 nM
CCOC(=O)C1C(/C=C(\O)c2ccccc2)=NC(C)=C(C#N)C1c1ccccc1C(F)(F)F (configuration not stated)	3000 nM	1021 nM	300 nM	
COC(=O)C1=C(C)NC(C)=C(C(=O)OC)C1c1ccccc1[N+](=O)[O-] [NIFEDIPINE]	300 nM		10 nM	200 nM
